Test results published in ChEMBL document CHEMBL5058577, “EUbOPEN Chemogenomics Library 2 (Multiplex)” (2022).

Test system: HEK-293T
Assay: Multiplex assay against HEK293T
Assay type: toxicity, cell-based
Conditions: human
How it was run: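 Cells were classed with CellPathfinder machine-learning gating, first as Hoechst high-intensity objects or normal cells, then (normal cells) as healthy, pyknosed or fragmented nuclei, and finally (pyknosed cells) as mitotic or apoptotic. Staining of live cells at seeding used Hoechst33342, BioTracker Green Microtubule Cytoskeleton Dye, MitoTracker Red and Annexin V Alexa Fluor 680, with imaging on a CQ1 microscope at 37°C and 5% CO2 after compound addition. Tubulin, mitochondrial-mass and membrane-permeability phenotypes are per cents of healthy-nucleus cells.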

[1] = 12 h, 1 µM, compound concentration 1 uM, replicate 1
[2] = 12 h, 1 µM, compound concentration 1 uM, replicate 2
[3] = 12 h, 10 µM, compound concentration 10 uM, replicate 1
[4] = 12 h, 10 µM, compound concentration 10 uM, replicate 2
[5] = 24 h, 1 µM, compound concentration 1 uM, replicate 1
[6] = 24 h, 1 µM, compound concentration 1 uM, replicate 2
[7] = 24 h, 10 µM, compound concentration 10 uM, replicate 1
[8] = 24 h, 10 µM, compound concentration 10 uM, replicate 2
[9] = 48 h, 1 µM, compound concentration 1 uM, replicate 1
[10] = 48 h, 1 µM, compound concentration 1 uM, replicate 2
[11] = 48 h, 10 µM, compound concentration 10 uM, replicate 1
[12] = 48 h, 10 µM, compound concentration 10 uM, replicate 2

CCCOc1ccc2[nH]cc(C3=CCNCC3)c2n1.Cl
Population Apoptotic (%) [1]: 32%
Population Fragmented Nuclei (%) [1]: 5%
Population Healthy Nuclei (%) [1]: 81%
Population Hoechst High Intensity Objects (%) [1]: 5%
Population Membrane Permeable-Phenotype (%) [1]: 0%
Population Mitochondria Different-Phenotype (%) [1]: 41%
Population Mitotic Cells (%) [1]: 68%
Population Normal (%) [1]: 94%
Population Pyknosed Nuclei (%) [1]: 12%
Population Tubulin-Different-Phenotype (%) [1]: 39%
Total Cell Count [1]: 416
Population Apoptotic (%) [2]: 44%
Population Fragmented Nuclei (%) [2]: 6%
Population Healthy Nuclei (%) [2]: 82%
Population Hoechst High Intensity Objects (%) [2]: 4%
Population Mitochondria Different-Phenotype (%) [2]: 52%
Population Mitotic Cells (%) [2]: 55%
Population Normal (%) [2]: 95%
Population Pyknosed Nuclei (%) [2]: 10%
Population Tubulin-Different-Phenotype (%) [2]: 21%
Total Cell Count [2]: 344
Population Apoptotic (%) [3]: 43%
Population Fragmented Nuclei (%) [3]: 5%
Population Healthy Nuclei (%) [3]: 78%
Population Hoechst High Intensity Objects (%) [3]: 10%
Population Membrane Permeable-Phenotype (%) [3]: 0%
Population Mitochondria Different-Phenotype (%) [3]: 58%
Population Mitotic Cells (%) [3]: 56%
Population Normal (%) [3]: 89%
Population Pyknosed Nuclei (%) [3]: 15%
Population Tubulin-Different-Phenotype (%) [3]: 41%
Total Cell Count [3]: 446
Population Apoptotic (%) [4]: 55%
Population Fragmented Nuclei (%) [4]: 6%
Population Healthy Nuclei (%) [4]: 82%
Population Hoechst High Intensity Objects (%) [4]: 4%
Population Mitochondria Different-Phenotype (%) [4]: 76%
Population Mitotic Cells (%) [4]: 44%
Population Normal (%) [4]: 95%
Population Pyknosed Nuclei (%) [4]: 11%
Total Cell Count [4]: 387
Population Apoptotic (%) [5]: 28%
Population Fragmented Nuclei (%) [5]: 10%
Population Healthy Nuclei (%) [5]: 76%
Population Hoechst High Intensity Objects (%) [5]: 3%
Population Membrane Permeable-Phenotype (%) [5]: 0%
Population Mitochondria Different-Phenotype (%) [5]: 26%
Population Mitotic Cells (%) [5]: 71%
Population Normal (%) [5]: 96%
Population Pyknosed Nuclei (%) [5]: 12%
Population Tubulin-Different-Phenotype (%) [5]: 24%
Total Cell Count [5]: 558
Population Apoptotic (%) [6]: 35%
Population Fragmented Nuclei (%) [6]: 9%
Population Healthy Nuclei (%) [6]: 80%
Population Hoechst High Intensity Objects (%) [6]: 2%
Population Membrane Permeable-Phenotype (%) [6]: 1%
Population Mitochondria Different-Phenotype (%) [6]: 29%
Population Mitotic Cells (%) [6]: 64%
Population Normal (%) [6]: 97%
Population Pyknosed Nuclei (%) [6]: 9%
Population Tubulin-Different-Phenotype (%) [6]: 14%
Total Cell Count [6]: 425
Population Apoptotic (%) [7]: 39%
Population Fragmented Nuclei (%) [7]: 12%
Population Healthy Nuclei (%) [7]: 74%
Population Hoechst High Intensity Objects (%) [7]: 7%
Population Membrane Permeable-Phenotype (%) [7]: 0%
Population Mitochondria Different-Phenotype (%) [7]: 50%
Population Mitotic Cells (%) [7]: 60%
Population Normal (%) [7]: 92%
Population Pyknosed Nuclei (%) [7]: 12%
Population Tubulin-Different-Phenotype (%) [7]: 38%
Total Cell Count [7]: 583
Population Apoptotic (%) [8]: 51%
Population Fragmented Nuclei (%) [8]: 6%
Population Healthy Nuclei (%) [8]: 81%
Population Hoechst High Intensity Objects (%) [8]: 3%
Population Mitochondria Different-Phenotype (%) [8]: 63%
Population Mitotic Cells (%) [8]: 48%
Population Normal (%) [8]: 96%
Population Pyknosed Nuclei (%) [8]: 11%
Population Tubulin-Different-Phenotype (%) [8]: 34%
Total Cell Count [8]: 502
Population Apoptotic (%) [9]: 17%
Population Fragmented Nuclei (%) [9]: 13%
Population Healthy Nuclei (%) [9]: 79%
Population Hoechst High Intensity Objects (%) [9]: 2%
Population Membrane Permeable-Phenotype (%) [9]: 0%
Population Mitochondria Different-Phenotype (%) [9]: 15%
Population Mitotic Cells (%) [9]: 82%
Population Normal (%) [9]: 97%
Population Pyknosed Nuclei (%) [9]: 6%
Population Tubulin-Different-Phenotype (%) [9]: 12%
Total Cell Count [9]: 872
Population Apoptotic (%) [10]: 38%
Population Fragmented Nuclei (%) [10]: 9%
Population Healthy Nuclei (%) [10]: 82%
Population Hoechst High Intensity Objects (%) [10]: 1%
Population Membrane Permeable-Phenotype (%) [10]: 1%
Population Mitochondria Different-Phenotype (%) [10]: 20%
Population Mitotic Cells (%) [10]: 61%
Population Normal (%) [10]: 98%
Population Pyknosed Nuclei (%) [10]: 7%
Population Tubulin-Different-Phenotype (%) [10]: 9%
Total Cell Count [10]: 657
Population Apoptotic (%) [11]: 35%
Population Fragmented Nuclei (%) [11]: 14%
Population Healthy Nuclei (%) [11]: 76%
Population Hoechst High Intensity Objects (%) [11]: 6%
Population Membrane Permeable-Phenotype (%) [11]: 0%
Population Mitochondria Different-Phenotype (%) [11]: 41%
Population Mitotic Cells (%) [11]: 64%
Population Normal (%) [11]: 93%
Population Pyknosed Nuclei (%) [11]: 8%
Population Tubulin-Different-Phenotype (%) [11]: 23%
Total Cell Count [11]: 776
Population Apoptotic (%) [12]: 26%
Population Fragmented Nuclei (%) [12]: 13%
Population Healthy Nuclei (%) [12]: 80%
Population Hoechst High Intensity Objects (%) [12]: 5%
Population Mitochondria Different-Phenotype (%) [12]: 37%
Population Mitotic Cells (%) [12]: 73%
Population Normal (%) [12]: 94%
Population Pyknosed Nuclei (%) [12]: 6%
Population Tubulin-Different-Phenotype (%) [12]: 20%
Total Cell Count [12]: 733
